Source: article PMC9293090 (Journal of Neurochemistry, 2021)

Experiments:
[1] = molecular target: T1, GCS (Homo sapiens, UniProt Q16739); test: Affinity selection mass spectrometry; format: binding
T1 sequence (Q16739 1-394): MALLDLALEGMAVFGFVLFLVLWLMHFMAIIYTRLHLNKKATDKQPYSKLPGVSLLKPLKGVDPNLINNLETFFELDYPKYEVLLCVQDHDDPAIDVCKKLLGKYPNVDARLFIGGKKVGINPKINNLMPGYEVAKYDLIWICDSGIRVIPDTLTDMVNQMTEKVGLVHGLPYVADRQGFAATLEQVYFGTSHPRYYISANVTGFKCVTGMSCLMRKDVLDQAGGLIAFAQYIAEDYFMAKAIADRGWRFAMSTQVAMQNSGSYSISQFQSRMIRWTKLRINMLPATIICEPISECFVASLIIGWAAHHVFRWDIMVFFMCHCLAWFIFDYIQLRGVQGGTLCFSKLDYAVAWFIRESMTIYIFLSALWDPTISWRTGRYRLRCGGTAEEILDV
In short: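 Compound at various concentrations was incubated 60 min at 20-25°C with 10 μg/ml GCS-expressing microsomal protein in 20 mM Tris–HCl pH 7.5, 1 mM DTT, 0.01% Tween20, plus 200 μM UDP-glucose, 70 μM C8-ceramide, or neither. Bound and free compound were separated by […] through Sephadex G50-Fine. The eluent was denatured with 70% acetonitrile, and compound was quantified by LC/MS. Specific binding = counts with GCS minus counts without GCS.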

[2] = molecular target: T1, GCS; test: Steady-state kinetic GCS competition experiment; format: biochemical; conditions: for K m / V max: for UDP-glucose, fixed ceramide 7.4 μM; for inhibition mode of GCS against UDP-glucose: various UDP-glucose concentrations; for inhibition mode of GCS against ceramide: various ceramide concentrations
[3] = test system: GlcCer; conditions: ref Larsen et al., 2012; cited from earlier work
[4] = test system: GlcSph; conditions: clinical trial, therapeutic dose; ref Mistry et al., 2017; cited from earlier work
[5] = presence of UDP-glucose (200 μM)

| Structure (SMILES) | binding to GCS by AS-MS ([1]; absence of UDP-glucose) | binding to GCS by AS-MS [1, 5] | K m [2] | V max [2] | inhibition mode of GCS against UDP-glucose [2] | inhibition mode of GCS against ceramide [2] | effect on the GlcCer level in the brain [3] | reduction of GlcSph concentration in the plasma [4] |
| --- | --- | --- | --- | --- | --- | --- | --- | --- |
| CC(C)(NC(=O)O[C@@H]1CN2CCC1CC2)c1csc(-c2ccc(F)cc2)n1 [Venglustat] | not detected | bind GCS | 2.53 ± 0.09 µM | 38.58 ± 0.32 µmol/min | uncompetitive | noncompetitive |  |  |
| CCCCCCCC(=O)N[C@H](CN1CCCC1)[C@H](O)c1ccc2c(c1)OCCO2 [Eliglustat] | not detected | bind GCS | 2.37 ± 0.11 µM | 37.60 ± 0.45 µmol/min | uncompetitive | noncompetitive | no significant effect | 40% |
